{
  "source": "ChEMBL document CHEMBL5674889",
  "about": "“Enhanced JunD/RSK3 signalling due to loss of BRD4/FOXD3/miR-548d-3p axis determines BET inhibition resistance” (2020)",
  "key": {"[1]": {"tested_on": "MDA-MB-231", "experiment": "Antiproliferative activity in human MDA-MB-231 cells assessed as cell growth in the presence of AZ5104 at 1 uM by CellTiter-Glo luminescent cell viability assay", "format": "functional, cell-based", "method_in_brief": "(§1)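 BLBC cells seeded at 3000/well, adhered overnight, then exposed to JQ1 (1 μM) with or without an EGFR inhibitor (1 μM) for 48 h; control and RPS6KA2-shRNA clones tested. Viability by CellTiter-Glo luminescence, background-subtracted and normalized to DMSO-treated control; triplicates, mean ± SD, one-way ANOVA against JQ1 alone.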"}, "[2]": {"tested_on": "MDA-MB-231", "experiment": "Antiproliferative activity in human MDA-MB-231 cells assessed as cell growth in the presence of lapatinib at 1 uM by CellTiter-Glo luminescent cell viability assay", "format": "functional, cell-based", "method_in_brief": "as §1"}, "[3]": {"tested_on": "BT-549", "experiment": "Effect on human RPS6KA2-knockdown BT-549 cells assessed as RSK3 protein expression at 1 uM by Western blot analysis", "format": "functional, cell-based"}, "[4]": {"tested_on": "MDA-MB-231", "experiment": "Antiproliferative activity in human JunD-overexpressing MDA-MB-231 cells assessed as cell growth in the presence of osimertinib at 1 uM by CCK-8 assay", "format": "functional, cell-based", "method_in_brief": "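Vector control, RSK3- or JunD-overexpressing cells seeded 3000/well, adhered overnight, then treated with JQ1 alone or combined with kinase inhibitors for 48 h; growth by CCK-8, normalized to DMSO control; triplicates, mean ± SD.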"}, "[5]": {"tested_on": "BT-549", "experiment": "Antiproliferative activity in human JUND-overexpressing BT-549 cells assessed as cell viability at 1 uM by CellTiter-Glo luminescent cell viability assay", "format": "functional, cell-based", "method_in_brief": "(§2)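 Stable JUND-knockdown (shRNA, puromycin 1.0 μg/ml selection) or JUND-overexpressing clones and vector controls, seeded 3000 cells/well and adhered overnight, then given DMSO or JQ1 (1 μM) for 48 h. Read-out CellTiter-Glo luminescence normalized to DMSO control; triplicates, mean ± SD, one-way ANOVA.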"}, "[6]": {"tested_on": "MDA-MB-231", "experiment": "Induction of apoptosis in human MDA-MB-231 cells over expressing RSK3 assessed as early apoptotic cells at 1 uM by Annexin V-FITC flow cytometric analysis (reference value: 3.85%)", "format": "functional", "method_in_brief": "(§3)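 Stable clones (vector, RSK3-overexpressing or RPS6KA2-knockdown) treated ± JQ1 1 μM. Cells washed twice in PBS, resuspended at 1 × 10^6 cells/ml in binding buffer, stained with Annexin V-FITC and propidium iodide for 10 min at room temperature in the dark, then read by flow cytometry. Three independent experiments; one-way ANOVA.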"}, "[7]": {"tested_on": "MDA-MB-231", "experiment": "Antiproliferative activity in human JUND-knockdown MDA-MB-231 cells assessed as cell viability at 1 uM by CellTiter-Glo luminescent cell viability assay", "format": "functional, cell-based", "method_in_brief": "as §2"}, "[8]": {"tested_on": "MDA-MB-231", "experiment": "Induction of apoptosis in human RPS6KA2-knockdown MDA-MB-231 cells at 1 uM by FACS assay", "format": "functional, cell-based", "method_in_brief": "as §3"}, "[9]": {"tested_on": "MDA-MB-231", "experiment": "Antitumor activity against human MDA-MB-231 cells xenografted in BALB/c nude mouse model assessed as reduction of tumor weight in the presence of osimertinib at 35 mg/kg/day, sc administered every 2 days for 30 days", "format": "functional, organism-based", "details": "time 30.0 day", "method_in_brief": "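MDA-MB-231 xenografts used 1 × 10^6 cells injected subcutaneously into female BALB/c nude mice (4–6 weeks). Animals were split into four groups (n = 7) at ~100 mm3: vehicle, osimertinib 10 mg/kg, 35 mg/kg agent, or the combination, each given every 2 days. Volume was measured by calliper as length × width²/2; tumours were weighed at end.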"}, "[10]": {"tested_on": "MDA-MB-231", "experiment": "Antiproliferative activity in human MDA-MB-231 cells assessed as inhibition of cell growth at 1 uM by CCK-8 assay", "format": "functional, cell-based"}, "[11]": {"tested_on": "BT-549", "experiment": "Effect on human RPS6KA2 knockdown BT-549 cells assessed as RSK3 protein expression at 1 uM for 24 hrs by Western blot analysis", "format": "functional, cell-based"}, "[12]": {"tested_on": "BT-549", "experiment": "Effect of human RSK3-overexpressing BT-549 cells assessed as suppression of tumour sphere formation at 1 uM by Tumour sphere assay", "format": "functional, cell-based"}, "[13]": {"tested_on": "BT-549", "experiment": "Antiproliferative activity in human FOXD3-knockdown BT-549 cells assessed as cell growth at 1 uM by CCK-8 assay", "format": "functional, cell-based"}, "[14]": {"tested_on": "BT-549", "experiment": "Antiproliferative activity in human JUND-knockdown BT-549 cells assessed as cell viability at 1 uM by CellTiter-Glo luminescent cell viability assay", "format": "functional, cell-based", "method_in_brief": "as §2"}, "[15]": {"tested_on": "MDA-MB-231", "experiment": "Induction of apoptosis in human MDA-MB-231 cells over expressing RSK3 assessed as necrotic cells at 1 uM by Annexin V-FITC flow cytometric analysis (reference value: 3.51%)", "format": "functional", "method_in_brief": "as §3"}, "[16]": {"tested_on": "MDA-MB-231", "experiment": "Antiproliferative activity in human JUND-overexpressing MDA-MB-231 cells assessed as tumor sphere formation at 1 uM by Tumor sphere assay", "format": "functional, cell-based"}, "[17]": {"tested_on": "HEK-293T", "experiment": "Effect on human HEK293T cells transfected with FOXD3 assessed as decrease in luciferase activity at 1 uM for 6 hrs by Luciferase reporter assay", "format": "functional, cell-based"}, "[18]": {"tested_on": "BT-549", "experiment": "Antiproliferative activity in human RPS6KA2-knockdown BT-549 cells assessed as cell growth at 1 uM by CCK-8 assay", "format": "functional, cell-based"}, "[19]": {"tested_on": "BT-549", "experiment": "Antiproliferative activity in human BT-549 cells assessed as cell growth in the presence of lapatinib at 1 uM by CellTiter-Glo luminescent cell viability assay", "format": "functional, cell-based", "method_in_brief": "as §1"}, "[20]": {"tested_on": "MDA-MB-231", "experiment": "Effect on human MDA-MB-231 cells assessed as RSK3 protein expression at 1 uM for 24 hrs by Western blot analysis", "format": "functional, cell-based", "method_in_brief": "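Western blot for RSK3 in MDA-MB-231 and BT549 cells treated with DMSO or 1 μM for 0, 12 and 24 h. Antibody used at 1:1000.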"}, "[21]": {"tested_on": "BT-549", "experiment": "Effect on human RPS6KA2-knockdown BT-549 cells assessed as inhibition tumor sphere formation at 1 uM by Tumor sphere assay", "format": "functional, cell-based"}, "[22]": {"tested_on": "MDA-MB-231", "experiment": "Induction of apoptosis in human MDA-MB-231 cells expressing vector control assessed as necrotic cells at 1 uM by Annexin V-FITC flow cytometric analysis (reference value: 1.67%)", "format": "functional", "method_in_brief": "as §3"}, "[23]": {"target": "T1, Transcription factor JunD (Homo sapiens) (UniProt P17535)", "T1 sequence (whole entry)": "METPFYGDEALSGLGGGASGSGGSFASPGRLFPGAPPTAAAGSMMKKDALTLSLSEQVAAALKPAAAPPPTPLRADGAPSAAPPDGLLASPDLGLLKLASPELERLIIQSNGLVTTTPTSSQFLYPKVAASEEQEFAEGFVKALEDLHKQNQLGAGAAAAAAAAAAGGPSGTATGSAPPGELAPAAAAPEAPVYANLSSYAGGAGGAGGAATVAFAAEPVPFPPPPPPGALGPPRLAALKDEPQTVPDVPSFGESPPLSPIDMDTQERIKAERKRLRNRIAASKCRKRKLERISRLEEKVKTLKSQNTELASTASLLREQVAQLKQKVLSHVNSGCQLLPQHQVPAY", "experiment": "Binding affinity of JunD in human BT-549 cells assessed RPS6KA2 expression at 1 uM for 24 hrs by ChIP analysis", "format": "cell-based"}, "[24]": {"target": "T1, Transcription factor JunD (Homo sapiens)", "experiment": "Binding affinity to JunD in human MDA-MB-231 cells assessed RPS6KA2 expression at 1 uM for 24 hrs by ChIP analysis", "format": "cell-based"}, "[25]": {"tested_on": "MDA-MB-231", "experiment": "Effect on human JUND-knockdown MDA-MB-231 cells assessed as reduction of RSK3 protein expression at 1 uM by Western blot analysis", "format": "functional, cell-based", "method_in_brief": "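RSK3 and JunD were probed by western blot in JUND-knockdown or JUND-overexpressing stable clones and their controls, all selected with puromycin 1.0 μg/ml. Antibodies used at 1:1000.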"}},
  "note": "The source made the active and inactive calls. The calls are words filed in the database; no cut-off is given here.",
  "data": [
    {"smiles": "Cc1sc2c(c1C)C(c1ccc(Cl)cc1)=N[C@@H](CC(=O)OC(C)(C)C)c1nnc(C)n1-2", "values": [
      {"measurement": "Activity", "setting": "[1]", "value": "Active"},
      {"measurement": "Activity", "setting": "[2]", "value": "Active"},
      {"measurement": "Activity", "setting": "[3]", "value": "Active"},
      {"measurement": "Activity", "setting": "[4]", "value": "Active"},
      {"measurement": "Activity", "setting": "[5]", "value": "Active"},
      {"measurement": "Activity", "setting": "[6]", "value": 7.14, "unit": "%"},
      {"measurement": "Activity", "setting": "[7]", "value": "Active"},
      {"measurement": "Activity", "setting": "[8]", "value": "Active"},
      {"measurement": "Activity", "setting": "[9]", "value": "Active"},
      {"measurement": "Activity", "setting": "[10]", "value": "Active"},
      {"measurement": "Activity", "setting": "[11]", "value": "Active"},
      {"measurement": "Activity", "setting": "[12]", "value": "Active"},
      {"measurement": "Activity", "setting": "[13]", "value": "Active"},
      {"measurement": "Activity", "setting": "[14]", "value": "Active"},
      {"measurement": "Activity", "setting": "[15]", "value": 1.67, "unit": "%"},
      {"measurement": "Activity", "setting": "[16]", "value": "Active"},
      {"measurement": "Activity", "setting": "[17]", "value": "Active"},
      {"measurement": "Activity", "setting": "[18]", "value": "Active"},
      {"measurement": "Activity", "setting": "[19]", "value": "Active"},
      {"measurement": "Activity", "setting": "[20]", "value": "Active"},
      {"measurement": "Activity", "setting": "[21]", "value": "Active"},
      {"measurement": "Activity", "setting": "[22]", "value": 1.54, "unit": "%"},
      {"measurement": "Activity", "setting": "[23]", "value": "Active"},
      {"measurement": "Activity", "setting": "[24]", "value": "Active"},
      {"measurement": "Activity", "setting": "[25]", "value": "Active"}
    ]}
  ]
}
